Assays:
Ramos [1] = experiment: Induction of apoptosis in human Ramos cells assessed as late apoptotic cells at 10 uM after 72 hrs by Annexin V-FITC/propidium iodide staining based flow cytometry (reference value: 0.5%); assay type: functional
Ramos [2] = experiment: Induction of apoptosis in human Ramos cells assessed as viable cells at 20 uM after 72 hrs by Annexin V-FITC/propidium iodide staining based flow cytometry (reference value: 98.7%); assay type: functional; conditions: read-out: Activity
Ramos [3] = experiment: Antiproliferative activity against human Ramos cells assessed as inhibition of cell viability at 20 uM after 72 hrs by CCK-8 assay; assay type: functional
Summary of the method: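 CCK-8 viability assay. Cells were seeded at 3000/well in RPMI-1640 with 10% FBS at 37 °C, 5% CO2, for 4 h before treatment. Exposure was 72 h at five concentrations (1.25, 5, 10, 20, 40 µM), each in five replicates. Absorbance was read at 450 nm. IC50 came from dose-response curves, as the mean of at least three separate experiments.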

Ramos [4] = experiment: Induction of apoptosis in human Ramos cells assessed as viable cells at 5 uM after 72 hrs by Annexin V-FITC/propidium iodide staining based flow cytometry (reference value: 98.7%); assay type: functional; conditions: read-out: Activity
Ramos [5] = experiment: Induction of apoptosis in human Ramos cells assessed as late apoptotic cells at 5 uM after 72 hrs by Annexin V-FITC/propidium iodide staining based flow cytometry (reference value: 0.5%); assay type: functional
Ramos [6] = experiment: Induction of apoptosis in human Ramos cells assessed as total apoptosis rate at 20 uM after 72 hrs by Annexin V-FITC/propidium iodide staining based flow cytometry relative to control
[7] = target: T1, Tyrosine-protein kinase JAK3 (Homo sapiens, UniProt P52333); experiment: Inhibition of recombinant N-terminal GST-tagged human JAK3 (781 to end residues) expressed in baculovirus infected Sf9 insect cells using Poly(4:1 Glu,Tyr) peptide substrate incubated for 60 mins by ADP-Glo luminescence assay
T1 sequence (P52333 whole entry): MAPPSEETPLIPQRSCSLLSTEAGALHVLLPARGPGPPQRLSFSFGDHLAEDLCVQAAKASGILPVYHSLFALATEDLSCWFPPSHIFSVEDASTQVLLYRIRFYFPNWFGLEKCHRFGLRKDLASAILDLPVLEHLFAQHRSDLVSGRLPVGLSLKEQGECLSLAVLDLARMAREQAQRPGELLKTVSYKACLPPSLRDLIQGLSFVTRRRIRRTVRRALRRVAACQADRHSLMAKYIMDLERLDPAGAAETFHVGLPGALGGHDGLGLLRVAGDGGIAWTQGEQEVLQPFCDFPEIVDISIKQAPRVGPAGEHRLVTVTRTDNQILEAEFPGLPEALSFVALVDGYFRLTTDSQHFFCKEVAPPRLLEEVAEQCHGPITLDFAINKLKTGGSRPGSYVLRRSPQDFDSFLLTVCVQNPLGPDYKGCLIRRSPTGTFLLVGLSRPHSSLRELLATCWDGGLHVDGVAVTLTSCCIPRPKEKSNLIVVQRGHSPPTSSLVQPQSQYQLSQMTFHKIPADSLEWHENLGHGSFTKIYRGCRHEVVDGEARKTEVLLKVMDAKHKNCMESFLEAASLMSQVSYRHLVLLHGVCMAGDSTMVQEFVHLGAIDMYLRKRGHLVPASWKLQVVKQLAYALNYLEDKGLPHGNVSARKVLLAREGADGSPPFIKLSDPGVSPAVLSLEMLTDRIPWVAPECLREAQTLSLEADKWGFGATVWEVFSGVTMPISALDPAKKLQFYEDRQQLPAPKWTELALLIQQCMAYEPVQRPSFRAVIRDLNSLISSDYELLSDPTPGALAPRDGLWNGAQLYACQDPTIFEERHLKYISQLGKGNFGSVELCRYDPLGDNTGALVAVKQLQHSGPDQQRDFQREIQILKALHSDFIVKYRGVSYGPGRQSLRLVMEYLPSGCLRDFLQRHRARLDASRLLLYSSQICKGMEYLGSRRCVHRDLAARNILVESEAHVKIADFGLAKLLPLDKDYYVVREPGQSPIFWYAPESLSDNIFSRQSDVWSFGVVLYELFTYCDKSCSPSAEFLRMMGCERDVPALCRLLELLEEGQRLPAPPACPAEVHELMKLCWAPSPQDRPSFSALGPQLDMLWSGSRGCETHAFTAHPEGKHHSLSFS
Summary of the method: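 ADP-Glo luminescent kinase assay. The kinase reaction ran 60 min at room temperature in 1× kinase buffer. ADP-Glo reagent was added to stop the reaction and deplete ATP, followed by 40 min at room temperature. Detection reagent then converted ADP to ATP for a luciferase readout, followed by 30 min at room temperature. Luminescence was integrated over 0.5–1 s, and IC50 came from curve fitting.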

PBMC = experiment: Cytotoxicity against human PBMCs assessed as induction of morphological changes at <10 uM after 24 hrs by AO/PI staining-based phase contrast microscopy; assay type: cell-based
Ramos [8] = experiment: Antiproliferative activity against human Ramos cells after 72 hrs by CCK-8 assay
Ramos [9] = experiment: Induction of apoptosis in human Ramos cells assessed as early apoptotic cells at 10 uM after 72 hrs by Annexin V-FITC/propidium iodide staining based flow cytometry (reference value: 0.0%); assay type: functional
Ramos [10] = experiment: Induction of apoptosis in human Ramos cells assessed as necrotic cells at 5 uM after 72 hrs by Annexin V-FITC/propidium iodide staining based flow cytometry (reference value: 0.7%); assay type: functional
Ramos [11] = experiment: Induction of apoptosis in human Ramos cells assessed as early apoptotic cells at 5 uM after 72 hrs by Annexin V-FITC/propidium iodide staining based flow cytometry (reference value: 0.0%); assay type: functional
Ramos [12] = experiment: Induction of apoptosis in human Ramos cells assessed as necrotic cells at 20 uM after 72 hrs by Annexin V-FITC/propidium iodide staining based flow cytometry (reference value: 0.7%); assay type: functional
[13] = target: T2, Tyrosine-protein kinase JAK3 (Homo sapiens) (UniProt P52333); experiment: Inhibition of JAK3 in human NAMALWA cells assessed as reduction in STAT3 phosphorylation after 48 hrs by immunoblot analysis; assay type: cell-based
T2 sequence (whole entry): T1 sequence (P52333 whole entry)
Summary of the method: (§1)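 Namalwa cells were treated with 1, 5 or 10 µM for 48 h. Lysates were cleared at 14,000 g for 15 min at 4 °C, and 50 µg of protein was run on 8–12% SDS-PAGE and transferred to PVDF. Membranes were blocked in 5% milk for 2 h and incubated with primary antibody overnight at 4 °C. Detection was by ECL, with band IOD normalized to β-actin.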

[14] = target: Tyrosine-protein kinase BTK (Homo sapiens, UniProt Q06187); experiment: Inhibition of BTK phosphorylation in human NAMALWA cells after 48 hrs by immunoblot analysis; assay type: cell-based; summary of the method: as §1
Ramos [15] = experiment: Induction of apoptosis in human Ramos cells assessed as viable cells at 10 uM after 72 hrs by Annexin V-FITC/propidium iodide staining based flow cytometry (reference value: 98.7%); assay type: functional; conditions: read-out: Activity

Tyrosine-protein kinase BTK, sequence (Q06187 whole entry): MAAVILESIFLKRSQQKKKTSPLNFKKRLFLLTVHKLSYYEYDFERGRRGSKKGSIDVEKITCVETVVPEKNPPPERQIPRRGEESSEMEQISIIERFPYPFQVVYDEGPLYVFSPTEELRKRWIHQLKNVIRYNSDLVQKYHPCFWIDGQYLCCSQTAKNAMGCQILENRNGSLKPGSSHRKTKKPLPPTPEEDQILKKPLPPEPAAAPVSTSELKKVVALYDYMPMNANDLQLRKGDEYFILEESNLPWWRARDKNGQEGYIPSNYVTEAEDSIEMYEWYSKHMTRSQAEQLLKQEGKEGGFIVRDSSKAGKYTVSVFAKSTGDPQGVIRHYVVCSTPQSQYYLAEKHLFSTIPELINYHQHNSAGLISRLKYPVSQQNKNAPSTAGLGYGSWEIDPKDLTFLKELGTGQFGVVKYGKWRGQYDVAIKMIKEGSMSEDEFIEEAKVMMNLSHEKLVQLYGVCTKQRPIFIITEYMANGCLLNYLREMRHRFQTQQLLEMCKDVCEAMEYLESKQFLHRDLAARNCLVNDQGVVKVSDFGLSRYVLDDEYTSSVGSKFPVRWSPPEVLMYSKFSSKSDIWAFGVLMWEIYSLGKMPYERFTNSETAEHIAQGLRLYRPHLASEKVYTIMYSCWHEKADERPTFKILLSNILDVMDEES

| SMILES | Activity (Ramos [1]) | viability at 20 µM (Ramos [2]) | inhibition at 20 µM (Ramos [3]) | viability at 5 µM (Ramos [4]) | Activity (Ramos [5]) | Activity (Ramos [6]) | IC50 [7] | Activity (PBMC) | IC50 (Ramos [8]) | Activity (Ramos [9]) | Activity (Ramos [10]) | Activity (Ramos [11]) | Activity (Ramos [12]) | inhibition [13] | inhibition [14] | viability at 10 µM (Ramos [15]) |
| --- | --- | --- | --- | --- | --- | --- | --- | --- | --- | --- | --- | --- | --- | --- | --- | --- |
| C=CC(=O)Nc1cccc(Nc2nc(Nc3ccc(OCCCN4CCOCC4)cc3)ncc2Cl)c1 | 9.6% | 16.3% | 91% | 34.4% | 8.2% | 80.2% | 0.83 nM | Non-Toxic | 4850 nM | 67.6% | 6.6% | 50.8% | 3.5% | Dose-dependent effect | Dose-dependent effect | 20.1% |
| C=CC(=O)Nc1cccc(Nc2nc(Nc3ccc(OCC(=O)N4CCOCC4)c(Cl)c3)ncc2Cl)c1 | 10.9% | 20.1% | 91% | 37.2% | 7% | 79.5% | 8.34 nM | Non-Toxic | 2460 nM | 59% | 0.9% | 54.8% | 0.4% | Dose-dependent effect | Dose-dependent effect | 29% |

Reference: ChEMBL document CHEMBL4251566 (Eur J Med Chem, 2018)
